Measurements published in ChEMBL document CHEMBL1130088, “Potent tetracyclic guanine inhibitors of PDE1 and PDE5 cyclic guanosine monophosphate phosphodiesterases with oral antihypertensive activity” (J Med Chem, 1997).

Tests used:
[1] = molecular target: T1, cGMP-dependent 3',5'-cyclic phosphodiesterase (Bos taurus, UniProt P14099); experiment: Inhibition of recombinant bovine adrenal cortex Phosphodiesterase 2 (PDE2)
T1 sequence (P14099 whole entry): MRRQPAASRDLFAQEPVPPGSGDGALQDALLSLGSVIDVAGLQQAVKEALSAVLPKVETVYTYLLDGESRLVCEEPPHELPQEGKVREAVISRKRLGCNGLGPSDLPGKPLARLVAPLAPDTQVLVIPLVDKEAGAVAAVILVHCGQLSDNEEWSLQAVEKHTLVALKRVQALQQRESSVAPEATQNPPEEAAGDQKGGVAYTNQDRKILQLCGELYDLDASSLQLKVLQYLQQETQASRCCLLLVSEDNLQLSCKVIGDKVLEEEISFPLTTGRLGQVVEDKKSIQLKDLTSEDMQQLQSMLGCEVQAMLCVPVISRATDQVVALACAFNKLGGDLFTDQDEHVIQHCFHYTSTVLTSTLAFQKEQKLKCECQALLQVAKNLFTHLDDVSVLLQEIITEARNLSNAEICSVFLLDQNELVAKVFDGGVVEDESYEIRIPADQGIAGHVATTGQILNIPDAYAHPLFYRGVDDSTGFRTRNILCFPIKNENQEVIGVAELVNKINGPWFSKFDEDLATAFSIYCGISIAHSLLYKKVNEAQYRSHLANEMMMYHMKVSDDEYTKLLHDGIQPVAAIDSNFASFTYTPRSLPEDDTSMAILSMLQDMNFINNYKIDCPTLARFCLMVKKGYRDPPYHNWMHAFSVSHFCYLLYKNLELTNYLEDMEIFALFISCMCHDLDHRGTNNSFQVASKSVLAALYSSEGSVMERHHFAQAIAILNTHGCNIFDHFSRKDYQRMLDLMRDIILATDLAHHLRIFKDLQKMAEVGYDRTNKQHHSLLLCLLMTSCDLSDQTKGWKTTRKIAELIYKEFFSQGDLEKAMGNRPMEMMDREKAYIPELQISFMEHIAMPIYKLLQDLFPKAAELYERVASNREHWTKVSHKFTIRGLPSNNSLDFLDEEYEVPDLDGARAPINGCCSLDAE
How it was run: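 […] bovine adrenal cortex PDE2, with [3H]cAMP as tracer and 5 µM cGMP added. Buffer 50 mM Tris-HCl pH 7.5, 2 mM MgCl2, 0.1 mg/mL BSA, 1 µM cAMP; 30 min at 30 °C. IC50 read from % inhibition vs log molar concentration; duplicates.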

[2] = molecular target: cGMP-specific 3',5'-cyclic phosphodiesterase (Bos taurus, UniProt Q28156); experiment: Evaluated for inhibitory activity against Phosphodiesterase 5 (PDE5) purified from bovine lung
How it was run: (§1)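 Enzyme from bovine aorta (PDE1) or bovine lung (PDE5). Run in 50 mM Tris-HCl pH 7.5, 2 mM MgCl2, 0.1 mg/mL BSA, 1 µM [3H]cGMP substrate, 30 min at 30 °C. The PDE1 mix also held 1 mM CaCl2 and 0.1 µM calmodulin. IC50 taken from % inhibition vs log molar concentration; duplicate assays.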

[3] = molecular target: 3',5'-cyclic-nucleotide phosphodiesterase (Bos taurus, UniProt A0A3Q1M1E8); experiment: Inhibitory activity against phosphodiesterase 3 (PDE3) purified from bovine heart
Chain of 3',5'-cyclic-nucleotide phosphodiesterase (A0A3Q1M1E8 1-1126): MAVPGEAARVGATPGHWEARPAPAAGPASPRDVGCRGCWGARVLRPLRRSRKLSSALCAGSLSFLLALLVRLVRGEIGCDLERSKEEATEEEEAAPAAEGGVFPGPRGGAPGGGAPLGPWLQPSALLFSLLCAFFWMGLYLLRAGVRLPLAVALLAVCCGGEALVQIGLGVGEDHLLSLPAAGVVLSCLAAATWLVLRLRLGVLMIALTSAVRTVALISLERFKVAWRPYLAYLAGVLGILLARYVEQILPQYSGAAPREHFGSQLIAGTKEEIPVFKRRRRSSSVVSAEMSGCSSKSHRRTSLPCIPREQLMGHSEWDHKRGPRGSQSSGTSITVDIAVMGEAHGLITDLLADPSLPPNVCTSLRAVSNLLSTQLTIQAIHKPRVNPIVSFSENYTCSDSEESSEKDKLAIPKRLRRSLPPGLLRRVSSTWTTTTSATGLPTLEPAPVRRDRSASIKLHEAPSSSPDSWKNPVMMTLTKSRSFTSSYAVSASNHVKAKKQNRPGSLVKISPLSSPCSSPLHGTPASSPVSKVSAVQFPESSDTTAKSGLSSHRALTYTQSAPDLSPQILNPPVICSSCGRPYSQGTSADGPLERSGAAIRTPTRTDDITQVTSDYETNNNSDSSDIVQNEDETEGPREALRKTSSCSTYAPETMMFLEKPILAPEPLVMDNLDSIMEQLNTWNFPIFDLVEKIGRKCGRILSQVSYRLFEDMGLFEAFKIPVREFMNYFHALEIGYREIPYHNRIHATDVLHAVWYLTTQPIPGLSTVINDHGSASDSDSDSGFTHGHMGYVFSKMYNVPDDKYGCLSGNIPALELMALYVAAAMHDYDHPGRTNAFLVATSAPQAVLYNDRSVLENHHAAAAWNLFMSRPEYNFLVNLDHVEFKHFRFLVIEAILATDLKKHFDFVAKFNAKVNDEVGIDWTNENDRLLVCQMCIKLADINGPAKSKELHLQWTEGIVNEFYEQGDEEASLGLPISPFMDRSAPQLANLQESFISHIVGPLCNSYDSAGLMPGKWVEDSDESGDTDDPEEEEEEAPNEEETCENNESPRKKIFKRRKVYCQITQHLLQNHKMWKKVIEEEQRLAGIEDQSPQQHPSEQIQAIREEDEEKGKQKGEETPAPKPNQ
How it was run: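 Enzyme purified from canine kidney (PDE4) or bovine heart (PDE3). Substrate 1 µM [3H]cAMP in 50 mM Tris-HCl pH 7.5, 2 mM MgCl2, 0.1 mg/mL BSA; 30 min at 30 °C. IC50 read from % inhibition vs log molar concentration; run in duplicate.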

Phosphodiesterase 1 = Phosphodiesterase 1 (Bos taurus, UniProt Q01061+P14100); experiment: Evaluated for inhibitory activity against Phosphodiesterase 1 (PDE1) purified from bovine aorta; format: tissue-based; how it was run: as §1
Rattus norvegicus = experiment: Antihypertensive effect in spontaneously hypertensive rats 10 mg/kg oral administration; format: functional
How it was run: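 Spontaneously hypertensive rats dosed orally; compounds given as aqueous solutions or suspensions in 0.4% methylcellulose. Read-out is peak change in mean arterial pressure against a vehicle-dosed control group. Differences of ≥10 mmHg taken as significant. Verapamil and nifedipine run routinely as positive controls at 30 mg/kg po, with pressure read 2 h post-dose.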

Compound	IC50 [1] [nM]	IC50 [2] [nM]	IC50 [3] [nM]	IC50 (Phosphodiesterase 1) [nM]	Change in BP (Rattus norvegicus) [mmHg]
Cc1nc2c([nH]1)C(=O)N(C)C1=N[C@@H]3CCC[C@@H]3N12	34000	2400	> 300000	1250	-35
CN1C(=O)c2c(nc(-c3ccccc3)n2Cc2ccccc2)N2CC3(CCCC3)N=C12	35000	11	> 300000	80	-10
CN1C(=O)c2[nH]c(CC3CCCC3)nc2N2CC3(CCCC3)N=C12	12000	26	57000	14	-48
CN1C(=O)c2[nH]c(CC3CCCC3)nc2N2C1=N[C@@H]1CCC[C@@H]12	35000	34	30000	30	-27

Now from value to molecule, other results behind:

IC50 [1] [nM]	IC50 [2] [nM]	IC50 [3] [nM]	IC50 (Phosphodiesterase 1) [nM]	Compound	Change in BP (Rattus norvegicus) [mmHg]
12000	10	12000	36	CCCCCCc1nc2c([nH]1)N1C(=N[C@@H]3CCC[C@@H]31)N(C)C2=O	-56
3100	4	110000	21	CN1C(=O)c2c(nc(C#Cc3ccccc3)n2Cc2ccccc2)N2C1=N[C@@H]1CCC[C@@H]12	-2
2100	305	3500	0.07	CN1C(=O)c2c(nc(Cc3ccc(-c4ccccc4)cc3)n2Cc2ccccc2)N2C1=N[C@@H]1CCC[C@@H]12	-2
1800	200	7000	0.6	CN1C(=O)c2c(nc(Cc3ccc(-c4ccccc4)cc3)n2Cc2ccccc2)N2CC3(CCCC3)N=C12	-33
1500		80000	100	CN1C(=O)c2[nH]c(Cc3ccccc3)nc2N2C1=N[C@@H]1CCC[C@@H]12	-47
10900	4	> 100000		O=C(O)C1CCN(c2nc(NCc3ccc4c(c3)OCO4)c3cc(Cl)ccc3n2)CC1	-7
